Our source for the Activity and Ki values is ChEMBL document CHEMBL1140909 (J Med Chem, 2009).

The target in test [1] is 72 kDa type IV collagenase (Homo sapiens) (UniProt P08253). Briefly: Stimulation of MMP2 activity in HUVEC assessed as increase in enzyme activity at 10 nM relative to control. The format is cell-based. In outline:
(§1)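 HUVEC or CB1 siRNA-knockdown HUVEC (electroporated, 1.5 µg siRNA) grown to 90% confluence in six-well plates, treated with drug (optionally with 1 µM O-1918) with or without UV irradiation (1-15 min, 280-315 nm), 24 h at 37 °C. Conditioned media mixed with DQ gelatin (6 µg/mL), 24 h at 37 °C dark; fluorescence 485/530 nm against collagenase standard curve; triplicate; percent over vehicle, mean ± SEM of three experiments.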

Test [2] concerns the target Matrix metalloproteinase-9 (Homo sapiens) (UniProt P14780). As to the kind of experiment: Stimulation of MMP9 activity in HUVEC assessed as increase in enzyme activity at 1 uM relative to control. The format is cell-based. In outline:
as §1

For test [3] the target is unchanged. Briefly: Stimulation of MMP9 activity in CB1 receptor knockout HUVEC assessed as increase in enzyme activity at 1 uM relative to control. The test is classed as cell-based. In outline:
as §1

Test [4] concerns the target 72 kDa type IV collagenase (Homo sapiens) (UniProt P08253). Briefly: Stimulation of MMP2 activity in CB1 receptor knockout HUVEC assessed as increase in enzyme activity at 100 nM relative to control. The test is classed as cell-based. In outline:
as §1

For test [5], the target named is Matrix metalloproteinase-9 (Homo sapiens) (UniProt P14780). As to the kind of experiment: Stimulation of MMP9 activity in HUVEC assessed as increase in enzyme activity at 10 nM relative to control. The format is cell-based. In outline:
as §1

Test [6] has the same target. As to the kind of experiment: Stimulation of MMP9 activity in CB1 receptor knockout HUVEC assessed as increase in enzyme activity at 100 nM relative to control. The procedure, abridged: as §1
Test [7] addresses 72 kDa type IV collagenase (Homo sapiens) (UniProt P08253). As to the kind of experiment: Stimulation of MMP2 activity in HUVEC assessed as increase in enzyme activity at 1 uM relative to control. The procedure, abridged:
as §1

The target of test [8] is Matrix metalloproteinase-9 (Homo sapiens) (UniProt P14780). Briefly: Stimulation of MMP9 activity in HUVEC assessed as increase in enzyme activity at 100 nM relative to control. The procedure, abridged: as §1
The target is the same in test [9]. Briefly: Stimulation of MMP9 activity in CB1 receptor knockout HUVEC assessed as increase in enzyme activity at 10 nM relative to control. In outline: as §1
In test [10] the target is 72 kDa type IV collagenase (Homo sapiens) (UniProt P08253). As to the kind of experiment: Stimulation of MMP2 activity in CB1 receptor knockout HUVEC assessed as increase in enzyme activity at 1 uM relative to control. The test is classed as cell-based. The procedure, abridged: as §1
The target is the same in test [11]. Briefly: Stimulation of MMP2 activity in CB1 receptor knockout HUVEC assessed as increase in enzyme activity at 10 nM relative to control. The test is classed as cell-based. The procedure, abridged:
as §1

For test [12] the target is unchanged. Briefly: Stimulation of MMP2 activity in HUVEC assessed as increase in enzyme activity at 100 nM relative to control. The procedure, abridged:
as §1

The subject of test [13] is HUVEC. Briefly: Increase in cell migration of irradiated HUVEC at 1 uM relative to control. The test is classed as functional, Homo sapiens. In outline:
(§2)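 Cells harvested with versene, resuspended in RPMI 1640 with 0.1% BSA; 30 000 cells loaded in bottom well of 48-well microchemotaxis chamber under collagen IV-coated (0.1 mg/mL) 10 µm polyester filter, inverted 2 h at 37 °C; upper wells given drug in RPMI/0.1% BSA, 6 h at 37 °C. Filters fixed and stained with Diff-Quick; migrated cells counted at well centre, ×20. UV irradiation 1-15 min at 280-315 nm, 10 in. distance.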

The next test addresses Cannabinoid receptor 1 (Homo sapiens, UniProt P21554). Briefly: Displacement of [3H]CP-55-940 from human recombinant CB1 receptor expressed in COS cells. The test is classed as cell-based.
Test [14] has as its system HUVEC. As to the kind of experiment: Stimulation of angiogenesis of CB1 receptor knockout irradiated HUVEC assessed as increase in cord length formation after 36 hrs by Matrigel based tube formation assay. The format is functional, cell-based. The following applies: Homo sapiens. In outline:
(§3)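 HUVEC or CB1 siRNA-knockdown HUVEC at 90% confluence harvested with versene, spun 600g 5 min, resuspended in serum-free RPMI 1640 with drug (optionally 1 µM O-1918); 40 000 cells/well on gelled 1:1 RPMI/Matrigel, with or without UV irradiation, 36 h at 37 °C. Fixed with Diff-Quick; total tube length from three random 10× fields; triplicate, three experiments; percent increase over vehicle, mean ± SEM; bFGF 5 ng/mL positive control.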

For test [15], the system named is HUVEC. As to the kind of experiment: Stimulation of angiogenesis of CB1 receptor knockout HUVEC assessed as increase in cord length formation after 36 hrs by Matrigel based tube formation assay. The format is functional. The procedure, abridged:
as §3

In a further test the target is Cannabinoid receptor 2 (Homo sapiens, UniProt P34972). Briefly: Displacement of [3H]CP-55-940 from human recombinant CB2 receptor expressed in COS cells. The format is cell-based.
Test [16] concerns the target 72 kDa type IV collagenase (Homo sapiens) (UniProt P08253). As to the kind of experiment: Stimulation of MMP2 activity in CB1 receptor knockout HUVEC assessed as increase in enzyme activity in presence of 1 uM anandamide receptor antagonist O-1918 relative to control. The test is classed as functional, cell-based. The procedure, abridged:
as §1

Test [17] deals with HUVEC. As to the kind of experiment: Increase in cell migration of irradiated HUVEC at 10 nM relative to control. The format is functional, Homo sapiens. In outline:
as §2

Test [18] deals with Matrix metalloproteinase-9 (Homo sapiens) (UniProt P14780). Briefly: Stimulation of MMP9 activity in CB1 receptor knockout HUVEC assessed as increase in enzyme activity in presence of 1 uM anandamide receptor antagonist O-1918 relative to control. The test is classed as functional, cell-based. In outline:
as §1

Test [19] concerns HUVEC. As to the kind of experiment: Increase in cell migration of irradiated HUVEC at 100 nM relative to control. The format is functional, Homo sapiens. In outline:
as §2

Test [20] deals with HUVEC. As to the kind of experiment: Stimulation of angiogenesis of irradiated CB1 receptor knockout HUVEC assessed as increase in cord length formation after 36 hrs at 100 nM by Matrigel based tube formation assay. The test is classed as functional, Homo sapiens. In outline:
as §3

Test [21] deals with HUVEC. Briefly: Stimulation of angiogenesis of HUVEC assessed as increase in cord length formation after 36 hrs by Matrigel based tube formation assay. The conditions noted are these: Homo sapiens. The format is functional, cell-based. In outline:
as §3

For test [22], the system named is HUVEC. As to the kind of experiment: Stimulation of angiogenesis of irradiated CB1 receptor knockout HUVEC assessed as increase in cord length formation after 36 hrs at 10 nM by Matrigel based tube formation assay. The format is functional, Homo sapiens. The procedure, abridged: as §3
In test [23] the test system is HUVEC. As to the kind of experiment: Stimulation of angiogenesis of irradiated CB1 receptor knockout HUVEC assessed as increase in cord length formation after 36 hrs at 1 uM in presence of 1 uM anandamide receptor antagonist O-1918 by Matrigel based tube formation assay. The conditions noted are these: Homo sapiens. The format is functional, cell-based. The procedure, abridged:
as §3

Test [24] has as its system HUVEC. Briefly: Stimulation of angiogenesis of irradiated CB1 receptor knockout HUVEC assessed as increase in cord length formation after 36 hrs at 1 uM by Matrigel based tube formation assay. The format is functional, Homo sapiens. The procedure, abridged: as §3
The test system of test [25] is HUVEC. As to the kind of experiment: Stimulation of angiogenesis of irradiated HUVEC assessed as increase in cord length formation after 36 hrs by Matrigel based tube formation assay. The format is functional, cell-based. The following applies: Homo sapiens. The procedure, abridged:
as §3

As usually defined, the Ki is the dissociation constant of the complex between target and ligand, obtained from inhibition or displacement.

Calls of active or inactive are those of the source. No cut-off for these calls is given here.

Sequence of 72 kDa type IV collagenase (Homo sapiens) (P08253 110-660 limits assumed): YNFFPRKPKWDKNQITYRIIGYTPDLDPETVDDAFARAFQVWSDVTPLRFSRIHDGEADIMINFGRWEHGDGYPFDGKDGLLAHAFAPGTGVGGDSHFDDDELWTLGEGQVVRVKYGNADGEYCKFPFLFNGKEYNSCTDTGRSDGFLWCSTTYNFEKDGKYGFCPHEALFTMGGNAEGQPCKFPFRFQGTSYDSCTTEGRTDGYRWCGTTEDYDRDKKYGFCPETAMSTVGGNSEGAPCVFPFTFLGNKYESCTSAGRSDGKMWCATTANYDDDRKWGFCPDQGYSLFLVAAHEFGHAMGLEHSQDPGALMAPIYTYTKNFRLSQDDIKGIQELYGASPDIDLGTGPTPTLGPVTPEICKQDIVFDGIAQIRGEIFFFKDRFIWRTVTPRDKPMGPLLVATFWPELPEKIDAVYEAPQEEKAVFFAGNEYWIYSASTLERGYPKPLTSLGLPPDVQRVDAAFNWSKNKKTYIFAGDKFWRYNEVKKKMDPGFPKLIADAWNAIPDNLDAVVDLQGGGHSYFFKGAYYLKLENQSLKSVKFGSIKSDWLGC
Sequence of Matrix metalloproteinase-9 (Homo sapiens) (P14780 whole entry): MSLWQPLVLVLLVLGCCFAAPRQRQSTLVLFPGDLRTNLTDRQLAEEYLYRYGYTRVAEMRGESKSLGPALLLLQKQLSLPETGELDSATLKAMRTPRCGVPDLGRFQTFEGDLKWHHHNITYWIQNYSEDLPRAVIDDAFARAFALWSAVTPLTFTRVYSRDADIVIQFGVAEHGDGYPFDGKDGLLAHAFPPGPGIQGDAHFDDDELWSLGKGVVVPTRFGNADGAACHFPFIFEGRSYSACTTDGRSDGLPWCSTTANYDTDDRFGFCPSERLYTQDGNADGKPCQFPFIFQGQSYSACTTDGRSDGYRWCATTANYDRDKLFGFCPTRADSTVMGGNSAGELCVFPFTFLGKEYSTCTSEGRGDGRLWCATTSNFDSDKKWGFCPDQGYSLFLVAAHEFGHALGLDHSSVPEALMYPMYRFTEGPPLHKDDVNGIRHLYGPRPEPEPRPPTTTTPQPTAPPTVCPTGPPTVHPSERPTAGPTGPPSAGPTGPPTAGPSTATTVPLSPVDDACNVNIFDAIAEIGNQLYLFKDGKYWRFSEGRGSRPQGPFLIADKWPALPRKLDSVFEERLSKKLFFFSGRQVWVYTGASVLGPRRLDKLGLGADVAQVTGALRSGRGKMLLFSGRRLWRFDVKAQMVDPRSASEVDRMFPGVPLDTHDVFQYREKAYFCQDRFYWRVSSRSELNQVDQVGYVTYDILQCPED
Sequence of Cannabinoid receptor 2 (P34972 whole entry): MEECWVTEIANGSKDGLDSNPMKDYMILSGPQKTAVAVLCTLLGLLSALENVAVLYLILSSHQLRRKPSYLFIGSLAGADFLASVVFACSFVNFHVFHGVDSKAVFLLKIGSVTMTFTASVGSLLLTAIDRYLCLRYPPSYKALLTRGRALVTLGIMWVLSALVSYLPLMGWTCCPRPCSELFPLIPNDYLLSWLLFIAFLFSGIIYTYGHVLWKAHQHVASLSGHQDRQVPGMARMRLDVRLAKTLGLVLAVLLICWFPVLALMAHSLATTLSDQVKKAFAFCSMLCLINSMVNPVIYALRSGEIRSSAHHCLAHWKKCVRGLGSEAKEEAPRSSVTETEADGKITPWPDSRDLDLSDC
Sequence of Cannabinoid receptor 1 (P21554 whole entry): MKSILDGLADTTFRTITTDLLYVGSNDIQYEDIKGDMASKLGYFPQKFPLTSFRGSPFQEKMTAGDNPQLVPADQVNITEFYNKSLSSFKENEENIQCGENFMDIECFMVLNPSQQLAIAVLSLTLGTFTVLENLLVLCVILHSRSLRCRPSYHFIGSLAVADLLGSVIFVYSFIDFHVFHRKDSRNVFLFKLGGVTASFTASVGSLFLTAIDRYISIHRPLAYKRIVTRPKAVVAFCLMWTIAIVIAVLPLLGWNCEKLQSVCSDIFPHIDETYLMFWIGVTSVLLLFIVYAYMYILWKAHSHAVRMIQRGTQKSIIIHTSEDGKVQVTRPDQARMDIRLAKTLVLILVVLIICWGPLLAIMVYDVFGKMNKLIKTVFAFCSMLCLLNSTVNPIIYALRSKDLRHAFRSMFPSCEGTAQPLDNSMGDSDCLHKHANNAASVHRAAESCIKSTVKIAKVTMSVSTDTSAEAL

Consider `CCCCC/C=C\C/C=C\C/C=C\C/C=C\CCCC(=O)N[C@H](C)CO`, for which the Activity was determined as 5% in test [1]; 28% in [2]; 33% in [3]; 33% in test [4]; 20% in [5]; 10% in test [6]. Further, the Activity in test [7] came out at 20%; in test [8], 5%; in [9], 25%; in test [10], 25%; in test [11] it was 10%; in [12], 28%.

For the molecule `C[C@H](CO)NC(=O)CCC/C=C\C/C=C\C/C=C\C/C=C\CCOC(=O)c1cccc2c1OC(C)(C(C)(C)C)O2` (stereo partly drawn), the Activity is 55% in the test with HUVEC [13], 27% with HUVEC [17] and 40% in the test with HUVEC [19]. For the same molecule, the Ki was 2800 nM on Cannabinoid receptor 1 and 1020 nM at Cannabinoid receptor 2. Besides, the result in [1], in test [2], in [3], in [4], in test [5] and in test [6] was inactive. Moreover, the result in test [7], in test [8], in test [9], in test [10], in test [11] and in test [16] was inactive. In addition, the result in [18] and in [12] was inactive. Moreover, the outcome in the test on HUVEC [14] and in the test with HUVEC [15] (Homo sapiens) was Active.

For `C[C@H](CO)NC(=O)CCC/C=C\C/C=C\C/C=C\C/C=C\CCOC(=O)c1cc(I)ccc1N=[N+]=[N-]`, the Activity with HUVEC [13] was 54%; in the test on HUVEC [14], “Dose-dependent effect”; in the test with HUVEC [20] it was 30%; in the test on HUVEC [21], “Dose-dependent effect”; with HUVEC [22], 21%; in the test with HUVEC [15] it was 8%. For the same molecule, the Activity is reported as 47% in the test with HUVEC [24], 18% in the test on HUVEC [17] and 35% in the test with HUVEC [19]. Further, the outcome in [1], in [2], in [3], in test [4], in test [5] and in [6] was inactive. Moreover, the outcome (in test [7]; in test [8]; in [9]; in test [10]; in the test on HUVEC [23]; in test [11]) was inactive. In addition, the result in test [16], in test [18] and in test [12] was inactive. In the test with HUVEC [25], the result was Active.
